Entries after “also recorded” stand apart in the source; their conditions may differ.
Tests used:
[1] = tested on: m6 TCR; assay: SPR of TCR binding to immobilized null MCMV/L^d/Ig; parameters: species or system mouse; conditions: PBS, 25°C
How it was run: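 MCMV-loaded Ld/IgG1 fusion (peptide at 100-fold molar excess, pH 6.5, 37°C 1.5 h; refolded pH 7.4, 4°C 24 h; G-200 repurified) was captured on a CM5 chip coated with rabbit anti-mouse IgG. Drosophila-expressed His6 soluble m6 TCR, Ni-NTA and gel-filtration purified, was injected at several concentrations at 30 μl/min. Responses were blank-surface subtracted; regeneration used 10 mM glycine, pH 1.5.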

[2] = tested on: m6 TCR; format: binding, mouse; conditions: calculated from the flow cytometry kd, room temperature
How it was run: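 T2-Ld cells (human lymphoblastoid line expressing Ld, ~3 × 10^6/ml) were loaded with peptide (~1–10 μM final) for 2 h at 37°C. They were stained for 30 min with full-length m6 TCR Drosophila supernatant, washed, and held at room temperature in PBS/1% BSA with F23.2 IgG (~300 μg/ml) as competitor. At timed points, ice-cold washes were done and residual TCR was detected by F23.1-biotin/SAv:PE flow cytometry. n = 2–3.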

Row | Substance | TCR binding to peptide/L^d/Ig immobilized on the chip [1] | t1/2 of m6 TCR on cell-bound peptide/L^d [2]
1 | YPHFMPTNL [MCMV] | not observed; also recorded: undetectable | 
2 | QL9-Y5: QL9 variant with a Tyr substitution for the Phe at position 5 (QLSPYPFDL) |  | 1,180 s
3 | QL9-M5: QL9 variant containing a position five (Phe) substitution (QLSPMPFDL) |  | 140 s

Reference: article PMC2193521 (The Journal of Experimental Medicine, 2001)
